Here are results for one molecule from ChEMBL document CHEMBL3232893, “Design of antiviral stapled peptides containing a biphenyl cross-linker” (Bioorg Med Chem Lett, 2014).

Data set [1] concerns Human immunodeficiency virus 1. Put plainly: Antiviral activity against HIV-1 3B infected in human MT-2 cells assessed as reduction in p24 antigen level incubated for overnight measured on fourth day post infection by multi-cycle infection assay based sandwich ELISA. The format is functional, organism-based. As to conditions: Human immunodeficiency virus 1, 3B, MT2. In outline: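 Multi-cycle infection in MT-2 cells; read-out is reduction of p24 levels. IC50 derived from dose-response.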

Data set [2] is described as follows: Cytotoxicity against human MT2 cells after 4 days by XTT assay. The data set is classed as cell-based.
The subject of data set [3] is Human immunodeficiency virus 1. Kind of data set: Antiviral activity against HIV-1 NL4-3-HXB2 pseudovirus co-transfected with luciferase gene infected in human TZM-bl cells assessed as reduction of luciferase production after 3 days by single-cycle neutralization assay. Particulars: Human immunodeficiency virus 1, NL4-3-HXB2, TZM-bl, 72 h. The data set is classed as functional, organism-based. In outline: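 Single-cycle neutralization in TZM-bl cells; read-out is reduction of luciferase production. IC50 derived from dose-response.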

Data set [4] is described as follows: Cytotoxicity against human TZM-bl cells after 3 days by XTT assay. The format is cell-based.
Data set [5] can be described thus: Binding affinity to HIV-1 C-terminal domain of capsid protein p24. The arrangement: species or system Human immunodeficiency virus 1.
A short description of data set [6]: Binding affinity to HIV-1 capsid protein C-terminal domain M184A/W185A mutant at 15 uM by isothermal titration calorimetric analysis. The arrangement: species or system Human immunodeficiency virus 1. In outline: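 ITC: 350 μM CTD M184A/W185A mutant titrated in 10 μL aliquots into 15 μM peptide in the cell. The integrated binding isotherm was fitted to a single-site binding equation to give Kd.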

Each structure is given as a SMILES string. pIC50, pKd: −log10 of the molar value. Peptide text beside a SMILES is read from it.

As to `CC[C@H](C)[C@H](N)C(=O)N[C@H](C(=O)N[C@@H](Cc1ccccc1)C(=O)N[C@@H](CCC(=O)O)C(=O)N[C@@H](CC(=O)O)C(=O)N[C@@H](CC(C)C)C(=O)N[C@@H](CC(C)C)C(=O)N[C@@H](CC(=O)O)C(=O)N[C@@H](Cc1ccc(O)cc1)C(=O)N[C@@H](Cc1ccc(O)cc1)C(=O)NCC(=O)N1CCC[C@H]1C(=O)O)[C@@H](C)O` (H-ITFEDLLDYYGP-OH), the pIC50 in data set [1] and in data set [3] was under 3.87 throughout. Besides, in data set [2], the CC50 at 96 h was over 135 µM. The CC50 at 72 h in data set [4] is over 135 µM. The figures for the negative-log Kd (pKd) in data set [5] and in data set [6] were 4.82 and 5.08, respectively.
